# In ChEMBL document CHEMBL1800018, “Discovery of a series of imidazo[4,5-b]pyridines with dual activity at angiotensin II type 1 receptor and peroxisome proliferator-activated receptor-γ” (J Med Chem, 2011):
# The source made the active and inactive calls. No cut-off for these calls is given here.
# Assays:
# [1] = Cmax in SHR rat at 3 mg/kg, po; format: ADME, organism-based; set-up: dose 3 mg/kg, route oral; conditions: in vivo
# Outline: (§1)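 SHR received a single oral dose of 1, 3 or 10 mg/kg. Systemic exposure was determined as plasma Cmax and AUC.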
# Rattus norvegicus [2] = experiment: Antidiabetic activity in ZDF rat assessed as body weight gain at 10 mg/kg, po QD for 40 days (reference value: 133+/-9 g); format: functional
# Outline: (§2)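 Male ZDF rats, starting at about 6 weeks old, were dosed orally once daily for 40 days in 1.5% CMC/0.2% Tween 20 suspension, n = 8/group. Body weight was followed over the study. Gain was calculated per animal from day 0 to day 40 and compared with vehicle and pioglitazone (3 mg/kg) groups. Data are mean ± SEM.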
# Rattus norvegicus [3] = experiment: Antihypertensive activity in SHR rat assessed as decrease in arterial blood pressure at 10 mg/kg, po QD for 7 days; format: functional, Artery
# Rattus norvegicus [4] = experiment: Antidiabetic activity in ZDF rat assessed as adiponectin level at 10 mg/kg, po QD for 40 days (reference value: 11.9+/-1.5 ug/ml); format: functional
# Rattus norvegicus [5] = experiment: Antidiabetic activity in ZDF rat assessed as body weight gain at 1 mg/kg, po QD for 40 days (reference value: 133+/-9 g); format: functional; outline: as §2
# Rattus norvegicus [6] = experiment: Antidiabetic activity in ZDF rat assessed as triglyceride level at 30 mg/kg, po QD for 40 days (reference value: 618+/-52 mg/dL); format: functional
# Rattus norvegicus [7] = experiment: Antidiabetic activity in ZDF rat assessed as triglyceride level at 100 mg/kg, po QD for 40 days (reference value: 618+/-52 mg/dL); format: functional
# [8] = target: T1, Peroxisome proliferator-activated receptor delta (Homo sapiens) (UniProt Q03181); experiment: Transactivation of human PPARbeta
# T1 sequence (whole entry): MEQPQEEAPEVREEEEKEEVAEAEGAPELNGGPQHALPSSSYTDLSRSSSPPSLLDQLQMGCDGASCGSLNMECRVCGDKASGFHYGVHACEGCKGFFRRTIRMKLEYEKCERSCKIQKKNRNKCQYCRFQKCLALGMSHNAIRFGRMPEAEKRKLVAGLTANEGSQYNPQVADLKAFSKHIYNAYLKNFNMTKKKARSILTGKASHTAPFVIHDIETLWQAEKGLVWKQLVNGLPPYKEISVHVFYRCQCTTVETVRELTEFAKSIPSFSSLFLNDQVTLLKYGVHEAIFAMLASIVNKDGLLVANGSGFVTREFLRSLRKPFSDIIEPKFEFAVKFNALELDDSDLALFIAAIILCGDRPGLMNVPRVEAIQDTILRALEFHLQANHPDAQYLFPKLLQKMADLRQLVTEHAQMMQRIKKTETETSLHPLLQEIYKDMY
# Rattus norvegicus [9] = experiment: Antidiabetic activity in ZDF rat assessed as adiponectin level at 0.1 mg/kg, po QD for 40 days (reference value: 11.9+/-1.5 ug/ml); format: functional
# Rattus norvegicus [10] = experiment: Antidiabetic activity in ZDF rat assessed as body weight gain at 3 mg/kg, po QD for 40 days (reference value: 133+/-9 g); format: functional; outline: as §2
# Rattus norvegicus [11] = experiment: Antidiabetic activity in ZDF rat assessed as triglyceride level at 3 mg/kg, po QD for 40 days (reference value: 618+/-52 mg/dL); format: functional
# Rattus norvegicus [12] = experiment: Antidiabetic activity in ZDF rat assessed as body weight gain at 100 mg/kg, po QD for 40 days relative to pioglitazone; format: functional; outline: as §2
# Rattus norvegicus [13] = experiment: Antihypertensive activity in SHR rat assessed as decrease in arterial blood pressure at 0.3 to 10 mg/kg, po administered as single dose measured after 20 hrs; format: functional, organism-based; conditions: Artery
# Outline: (§3)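 SHR carried aortic radiotelemetry transmitters implanted under Telazol anesthesia and recovered for at least 1 week. Rats were randomized by 2 h baseline mean BP. Each received vehicle by oral gavage on Day 0 and a single drug dose (0.3–10 mg/kg) on Day 1, with BP followed 20 h each day. The change was taken as Day 1 minus Day 0, n = 8/group.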
# Rattus norvegicus [14] = experiment: Antidiabetic activity in ZDF rat assessed as triglyceride level at 1 mg/kg, po QD for 40 days (reference value: 618+/-52 mg/dL); format: functional
# [15] = AUC in SHR rat at 3 mg/kg, po; format: ADME, organism-based; set-up: dose 3 mg/kg, route oral; conditions: plasma; outline: as §1
# Rattus norvegicus [16] = experiment: Antihypertensive activity in SHR rat assessed as decrease in arterial blood pressure at 10 mg/kg, po administered as single dose; format: functional, Artery; outline: as §3
# [17] = Cmax in SHR rat at 1 mg/kg, po; format: ADME, organism-based; set-up: dose 1 mg/kg, route oral; conditions: in vivo; outline: as §1
# [18] = Cmax in ZDF rat at 100 mg/kg, po; format: ADME, organism-based; set-up: dose 100 mg/kg, route oral; conditions: in vivo
# Outline: (§4)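 Male ZDF rats; satellite animals outside the efficacy groups were given oral doses of 3, 10 or 100 mg/kg. Plasma Cmax and AUC were calculated from these animals.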
# Rattus norvegicus [19] = experiment: Antidiabetic activity in ZDF rat assessed as triglyceride level at 10 mg/kg, po QD for 40 days (reference value: 618+/-52 mg/dL); format: functional
# [20] = AUC in ZDF rat at 100 mg/kg, po; format: ADME, organism-based; set-up: dose 100 mg/kg, route oral; conditions: plasma; outline: as §4
# Rattus norvegicus [21] = experiment: Antidiabetic activity in ZDF rat assessed as triglyceride level at 0.1 mg/kg, po QD for 40 days (reference value: 618+/-52 mg/dL); format: functional
# Rattus norvegicus [22] = experiment: Antidiabetic activity in ZDF rat assessed as blood glucose level at 0.1 mg/kg, po QD for 40 days (reference value: 771+/-60 mg/dL); format: functional
# Rattus norvegicus [23] = experiment: Antidiabetic activity in ZDF rat assessed as body weight gain at 100 mg/kg, po QD for 40 days (reference value: 133+/-9 g); format: functional; outline: as §2
# [24] = target: T2, Type-2 angiotensin II receptor (Homo sapiens, UniProt P50052); experiment: Binding affinity to human Angiotensin receptor 2
# T2 sequence (P50052 whole entry): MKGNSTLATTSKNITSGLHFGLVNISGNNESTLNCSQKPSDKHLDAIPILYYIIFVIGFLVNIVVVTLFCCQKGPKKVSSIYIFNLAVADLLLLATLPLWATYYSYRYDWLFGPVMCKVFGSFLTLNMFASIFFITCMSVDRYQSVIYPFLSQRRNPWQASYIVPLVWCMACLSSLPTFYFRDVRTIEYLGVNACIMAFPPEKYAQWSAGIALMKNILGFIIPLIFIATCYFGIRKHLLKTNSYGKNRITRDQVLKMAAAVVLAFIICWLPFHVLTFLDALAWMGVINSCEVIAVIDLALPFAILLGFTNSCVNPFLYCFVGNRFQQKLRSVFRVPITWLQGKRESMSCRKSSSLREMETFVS
# [25] = AUC in ZDF rat at 10 mg/kg, po; format: ADME, organism-based; set-up: dose 10 mg/kg, route oral; conditions: plasma; outline: as §4
# [26] = Half life in rat at 1 mg/kg, iv; format: ADME, organism-based; set-up: dose 1 mg/kg, route intravenous; conditions: in vivo
# [27] = Clearance in rat at 1 mg/kg, iv; format: ADME, organism-based; set-up: dose 1 mg/kg, route intravenous; conditions: in vivo
# Rattus norvegicus [28] = experiment: Antidiabetic activity in ZDF rat assessed as blood glucose level at 3 mg/kg, po QD for 40 days (reference value: 771+/-60 mg/dL); format: functional
# [29] = Cmax in ZDF rat at 3 mg/kg, po; format: ADME, organism-based; set-up: dose 3 mg/kg, route oral; conditions: in vivo; outline: as §4
# Rattus norvegicus [30] = experiment: Antihypertensive activity in po dosed SHR rat assessed as decrease in arterial blood pressure administered as single dose; format: functional, organism-based; conditions: Artery; outline: as §3
# [31] = AUC in SHR rat at 10 mg/kg, po; format: ADME, organism-based; set-up: dose 10 mg/kg, route oral; conditions: plasma; outline: as §1
structure (smiles),measurement,setting,value
CCc1nc2c(C)cc(CC(C)C)nc2n1[C@H]1CCc2cc(-c3ccccc3-c3nnn[nH]3)ccc21,Cmax,[1],283 ng/mL
same,Activity,Rattus norvegicus [2],200 g
same,Activity,Rattus norvegicus [3],>60 mmHg
same,Activity,Rattus norvegicus [4],24.4 µg/mL
same,Activity,Rattus norvegicus [5],150 g
same,Activity,Rattus norvegicus [6],288 mg/dL
same,Activity,Rattus norvegicus [7],151 mg/dL
same,Activity,[8],inactive
same,Activity,Rattus norvegicus [9],9.9 µg/mL
same,Activity,Rattus norvegicus [10],159 g
same,Activity,Rattus norvegicus [11],734 mg/dL
same,Activity,Rattus norvegicus [12],51%
same,Activity,Rattus norvegicus [13],Active
same,Activity,Rattus norvegicus [14],725 mg/dL
same,AUC,[15],1.28 µg·h/mL
same,Activity,Rattus norvegicus [16],36 mmHg
same,Cmax,[17],74 ng/mL
same,Cmax,[18],177000 ng/mL
same,Activity,Rattus norvegicus [19],393 mg/dL
same,AUC,[20],2600 µg·h/mL
same,Activity,Rattus norvegicus [21],559 mg/dL
same,Activity,Rattus norvegicus [22],771 mg/dL
same,Activity,Rattus norvegicus [23],202 g
same,Ki,[24],> 10 µM
same,AUC,[25],28 µg·h/mL
same,half-life,[26],2.1 h
same,clearance,[27],14 mL/min/kg
same,Activity,Rattus norvegicus [28],520 mg/dL
same,Cmax,[29],267 ng/mL
same,Activity,Rattus norvegicus [30],Active
same,AUC,[31],6.83 µg·h/mL
